In ChEMBL document CHEMBL1142465, “Novel potent inhibitors of A. thaliana cytokinin oxidase/dehydrogenase” (Bioorg Med Chem, 2008):

Tests used:
Triticum aestivum = assay: Cytokinin-like effect in wheat assessed as retention of chlorophyll in excised leaves at 100 umol/L by senescence assay relative to 6-benzylaminopurine; assay type: functional; details: at 100 µM
Amaranthus [1] = assay: Cytokinin-like effect in Amaranthus cotyledons assessed as dark induction of betacyanin synthesis at 100 umol/L relative to 6-benzylaminopurine; assay type: functional; details: at 100 µM
Nicotiana tabacum [2] = assay: Cytokinin-like effect in tobacco assessed as stimulation of callus growth at 100 umol/L relative to 6-benzylaminopurine; assay type: functional
Summary of the method: (§1)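 Cytokinin-dependent tobacco callus growth in 6-well plates, 3 mL MS medium per well, otherwise per published protocol. Compounds from DMSO stocks diluted into medium, final DMSO ≤0.2%. Five replicates per concentration, whole test repeated at least three times. Activity expressed relative to BAP set at 100 (reference 10^-6 M BAP) at the optimal concentration.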

Histidine kinase 3 = target: T1, Histidine kinase 3 (Arabidopsis thaliana, UniProt Q9C5U1); assay: Activation of Arabidopsis thaliana AHK3 receptor expressed in Escherichia coli KMI001 by beta-galactosidase activity
T1 sequence (Q9C5U1 whole entry): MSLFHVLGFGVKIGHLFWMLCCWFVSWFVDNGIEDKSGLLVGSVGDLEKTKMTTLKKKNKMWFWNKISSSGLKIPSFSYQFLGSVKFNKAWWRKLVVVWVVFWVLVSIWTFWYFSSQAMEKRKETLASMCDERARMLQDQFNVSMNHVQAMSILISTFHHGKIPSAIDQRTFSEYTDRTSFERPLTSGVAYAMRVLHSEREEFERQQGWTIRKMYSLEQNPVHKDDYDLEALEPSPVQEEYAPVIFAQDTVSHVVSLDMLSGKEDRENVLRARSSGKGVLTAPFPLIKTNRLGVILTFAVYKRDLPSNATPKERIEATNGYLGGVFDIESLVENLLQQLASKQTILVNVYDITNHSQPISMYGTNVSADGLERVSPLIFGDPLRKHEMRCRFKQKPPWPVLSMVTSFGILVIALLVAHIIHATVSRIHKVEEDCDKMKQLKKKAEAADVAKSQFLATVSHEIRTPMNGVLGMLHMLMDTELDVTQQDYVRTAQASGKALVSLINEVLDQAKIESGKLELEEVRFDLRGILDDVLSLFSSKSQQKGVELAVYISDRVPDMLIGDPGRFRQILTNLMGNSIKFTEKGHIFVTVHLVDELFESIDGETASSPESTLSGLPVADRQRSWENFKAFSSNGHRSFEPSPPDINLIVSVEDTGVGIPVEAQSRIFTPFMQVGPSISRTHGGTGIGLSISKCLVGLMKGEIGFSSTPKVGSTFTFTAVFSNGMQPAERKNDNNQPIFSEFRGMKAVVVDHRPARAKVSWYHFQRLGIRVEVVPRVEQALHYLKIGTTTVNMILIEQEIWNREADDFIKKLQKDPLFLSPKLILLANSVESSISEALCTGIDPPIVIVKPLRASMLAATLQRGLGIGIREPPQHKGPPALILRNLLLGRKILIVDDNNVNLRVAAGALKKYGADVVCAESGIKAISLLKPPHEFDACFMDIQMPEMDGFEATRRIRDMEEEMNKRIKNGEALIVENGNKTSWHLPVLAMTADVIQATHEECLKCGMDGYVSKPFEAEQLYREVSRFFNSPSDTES

Nicotiana tabacum [3] = assay: Cytokinin-like effect in tobacco assessed as stimulation of callus growth at 10 umol/L relative to 6-benzylaminopurine; assay type: functional; details: at 10 µM
[4] = target: T2, Cytokinin dehydrogenase 2 (Arabidopsis thaliana, UniProt Q9FUJ3); assay: Inhibition of sArabidopsis thaliana CKX2 expressed in Saccharomyces cerevisiae 23344c ura-
T2 sequence (Q9FUJ3 whole entry): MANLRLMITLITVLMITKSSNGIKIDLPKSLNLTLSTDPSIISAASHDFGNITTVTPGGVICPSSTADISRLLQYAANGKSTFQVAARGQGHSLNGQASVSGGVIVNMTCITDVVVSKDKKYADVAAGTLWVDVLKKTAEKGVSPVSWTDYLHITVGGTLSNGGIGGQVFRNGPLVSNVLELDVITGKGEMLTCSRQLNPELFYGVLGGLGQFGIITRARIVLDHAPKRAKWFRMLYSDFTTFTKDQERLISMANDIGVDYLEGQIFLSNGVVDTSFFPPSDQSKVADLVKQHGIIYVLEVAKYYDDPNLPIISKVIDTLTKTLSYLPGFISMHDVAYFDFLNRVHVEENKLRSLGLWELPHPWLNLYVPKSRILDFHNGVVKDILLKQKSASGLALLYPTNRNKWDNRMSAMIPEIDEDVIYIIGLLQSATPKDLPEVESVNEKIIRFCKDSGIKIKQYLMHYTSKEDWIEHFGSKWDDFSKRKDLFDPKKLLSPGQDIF

Histidine kinase 4 = Histidine kinase 4 (Arabidopsis thaliana, UniProt Q9C5U0); assay: Activation of Arabidopsis thaliana AHK4/CRE1 receptor expressed in Escherichia coli KMI001 by beta-galactosidase activity
Sequence of Histidine kinase 4 (Q9C5U0 whole entry): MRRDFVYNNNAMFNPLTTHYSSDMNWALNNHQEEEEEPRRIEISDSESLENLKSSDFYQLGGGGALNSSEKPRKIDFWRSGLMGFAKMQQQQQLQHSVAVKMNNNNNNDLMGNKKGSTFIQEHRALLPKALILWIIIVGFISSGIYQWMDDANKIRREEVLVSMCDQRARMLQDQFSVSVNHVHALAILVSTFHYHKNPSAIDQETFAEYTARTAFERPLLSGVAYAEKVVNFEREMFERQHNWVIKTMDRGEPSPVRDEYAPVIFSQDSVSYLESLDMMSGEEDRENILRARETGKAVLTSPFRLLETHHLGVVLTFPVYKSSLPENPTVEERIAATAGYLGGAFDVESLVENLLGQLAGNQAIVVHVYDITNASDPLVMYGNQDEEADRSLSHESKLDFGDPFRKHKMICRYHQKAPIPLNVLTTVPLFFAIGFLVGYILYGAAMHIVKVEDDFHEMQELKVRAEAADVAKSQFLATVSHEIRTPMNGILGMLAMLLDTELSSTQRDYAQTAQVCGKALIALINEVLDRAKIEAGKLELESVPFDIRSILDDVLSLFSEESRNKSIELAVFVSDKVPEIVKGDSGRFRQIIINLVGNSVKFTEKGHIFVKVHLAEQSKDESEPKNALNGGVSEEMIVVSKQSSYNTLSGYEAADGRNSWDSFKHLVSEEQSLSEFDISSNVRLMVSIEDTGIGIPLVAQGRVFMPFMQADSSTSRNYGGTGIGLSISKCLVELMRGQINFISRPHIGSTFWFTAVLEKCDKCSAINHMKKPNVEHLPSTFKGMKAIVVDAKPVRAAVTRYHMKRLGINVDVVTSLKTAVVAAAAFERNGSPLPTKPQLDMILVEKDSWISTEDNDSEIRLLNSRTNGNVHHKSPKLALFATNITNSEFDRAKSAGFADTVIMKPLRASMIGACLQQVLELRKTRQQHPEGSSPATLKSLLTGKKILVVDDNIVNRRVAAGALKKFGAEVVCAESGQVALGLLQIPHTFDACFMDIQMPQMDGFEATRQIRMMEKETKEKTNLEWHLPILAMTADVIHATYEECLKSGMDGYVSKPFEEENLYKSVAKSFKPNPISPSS

Amaranthus [5] = assay: Cytokinin-like effect in Amaranthus cotyledons assessed as dark induction of betacyanin synthesis at 10 umol/L relative to 6-benzylaminopurine; assay type: functional
Summary of the method: (§2)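 Dark induction of betacyanin synthesis in Amaranthus cotyledons, per previously published protocol. Compounds from DMSO stocks diluted into medium, final DMSO ≤0.2%. Five replicates per concentration, whole test repeated at least three times. Relative activity taken at the optimal concentration against BAP set at 100 (reference 10^-5 M BAP).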

Nicotiana tabacum [6] = assay: Cytokinin-like effect in tobacco assessed as stimulation of callus growth at 1 umol/L relative to 6-benzylaminopurine; assay type: functional; summary of the method: as §1
Nicotiana tabacum [7] = assay: Toxicity in tobacco assessed as inhibition of callus growth at 100 uM; details: in vivo
Summary of the method: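 Tobacco callus growth dose-response up to 100 µM in 6-well plates with 3 mL MS medium per well. Compounds from DMSO stocks diluted into medium, final DMSO ≤0.2%. Five replicates per concentration. Readings compared against a control treatment with no cytokinin.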

Amaranthus [8] = assay: Cytokinin-like effect in Amaranthus cotyledons assessed as dark induction of betacyanin synthesis at 0.1 umol/L relative to 6-benzylaminopurine; assay type: functional; summary of the method: as §2
Nicotiana tabacum [9] = assay: Cytokinin-like effect in tobacco assessed as stimulation of callus growth at 0.1 umol/L relative to 6-benzylaminopurine; assay type: functional; summary of the method: as §1

Compound	Activity (Triticum aestivum)	Activity (Amaranthus [1])	Activity (Nicotiana tabacum [2])	EC50 (Histidine kinase 3)	Activity (Nicotiana tabacum [3])	IC50 [4]	EC50 (Histidine kinase 4)	Activity (Amaranthus [5])	Activity (Nicotiana tabacum [6])	Activity (Nicotiana tabacum [7])	Activity (Amaranthus [8])	Activity (Nicotiana tabacum [9])
c1ccc(Nc2ncnc3[nH]cnc23)cc1	14%	52%	47%	> 50 µM								
COc1ccccc1Nc1nc(Cl)nc2[nH]cnc12	29%	63%		33 µM	100%	> 100 µM						
COc1cccc(Nc2nc(N)nc3[nH]cnc23)c1	16%	116%			71%	27 µM						
Clc1ccc(Nc2nc(Cl)nc3[nH]cnc23)cc1	10%	139%		15.1 µM	77%	25.4 µM	> 50 µM					
Clc1cccc(Nc2nc(Cl)nc3[nH]cnc23)c1	11.5%			10.7 µM	95%	3.9 µM		119%				
COc1cccc(Nc2nc(F)nc3[nH]cnc23)c1	13.5%	107%		19 µM	74%	1 µM	19 µM					
Oc1cccc(Nc2nc(Cl)nc3[nH]cnc23)c1	6%	52%		13 µM	111%	3.75 µM	3.75 µM					
Oc1ccc(Nc2nc(Cl)nc3[nH]cnc23)cc1	14%	47.5%	60%	16.5 µM		> 100 µM	4.6 µM					
COc1cccc(Nc2nc(Cl)nc3[nH]cnc23)c1	11%	149%		21 µM	103%	1.9 µM	7 µM					
COc1cccc(Nc2ncnc3[nH]cnc23)c1	13%	124.5%		2.3 µM	42%	12.4 µM	31 µM					
COc1cccc(Nc2nc([N+](=O)[O-])nc3[nH]cnc23)c1	15%	43%	35.5%			14 µM						
COc1cccc(Nc2nc(SC)nc3[nH]cnc23)c1	2%	101%			91%	> 100 µM						
Oc1ccccc1Nc1nc(Cl)nc2nc[nH]c12				19 µM		> 100 µM	> 50 µM					
Fc1ccc(Nc2nc(Cl)nc3[nH]cnc23)cc1	5%	92%		50 µM		50 µM			99%	Non-toxic		
COc1cccc(Nc2nc(Cl)nc3c2ncn3C(C)C)c1	5%	44%			38%	> 100 µM						
COc1ccc(Nc2nc(Cl)nc3[nH]cnc23)cc1	19%	60%			76%	> 100 µM						
Clc1nc(Nc2ccccc2)c2nc[nH]c2n1	23%	139%		> 50 µM		80 µM			103%			
Fc1cccc(Nc2nc(Cl)nc3[nH]cnc23)c1	15%	147%		6 µM		7.5 µM	24.8 µM		101%			
COc1cccc(Nc2nc(Cl)nc3c2ncn3C)c1	30%	69%			76%	61 µM						
C/C(=C\CNc1ncnc2[nH]cnc12)CO	122%	129.6%		0.7 µM	104.6%		1.1 µM					
O=C(Nc1ccccc1)Nc1cnns1 [THIDIAZURON]	108.7%			0.95 µM		29 µM	1 µM				121.1%	102.3%
